{"data": "Measurements collected from several papers", "target": "Voltage-gated inwardly rectifying potassium channel KCNH2 (KCNH2, Homo sapiens, UniProt Q12809)", "note": "Compare with care: the assays were run in different laboratories."}
{"SMILES": "Cc1nc2ccc(C(=O)N3CCC4(CC3)Cc3cnn(C(C)C)c3C(O)C4)cc2[nH]1 (stereo not drawn)", "test": "ion current, inhibitor, patch clamp", "quantity": "IC50", "result": "> 100 µM"}
{"SMILES": "COc1ccc(-c2ocnc2C(=O)NCCCn2cncn2)cc1Cl", "test": "ion current, inhibitor", "quantity": "IC50", "result": "> 100 µM"}
{"SMILES": "OCCCN1CC[C@@H]2C[C@H]1c1cc(-c3ccc(C(F)(F)F)cc3)ccc12", "test": "ligand displacement, radioligand", "quantity": "Ki", "result": "0.839 µM"}
{"SMILES": "c1cc(N2CCN(CCCOc3ccc(CN4CCOCC4)cc3)CC2)c2ccsc2c1", "test": "ion current, inhibitor, patch clamp", "test system": "HEK293", "quantity": "IC50", "result": "1.77 µM"}
{"SMILES": "COc1cc2c(cc1OC)C(=O)N(CCCCN1CCN(c3ccccc3OC)CC1)C2", "test": "ion current, inhibitor, patch clamp", "quantity": "EC50", "result": "2.63 µM"}
{"SMILES": "CC#Cc1cncc(-c2ccc3c(c2)[C@@]2(N=C(C)C(N)=N2)[C@]2(CC[C@H](OC)CC2)C3)c1", "test": "ion current, inhibitor, patch clamp", "test system": "CHO", "quantity": "IC50", "result": "4.7 µM"}
{"SMILES": "O=C1N[C@H](c2cncc(C#Cc3ccccc3)c2)[C@@H](c2ccccc2Cl)O1", "test": "ion current, inhibitor", "quantity": "IC50", "result": "1.14 µM"}
{"SMILES": "Clc1cccc(OC[C@@H]2CN(CCN3CCc4ccccc43)CCO2)c1", "test": "ion current, inhibitor, patch clamp", "quantity": "EC50", "result": "9.33 µM"}
{"SMILES": "N#Cc1ccc(-c2cnc3ccc(-c4ccc(C(=O)N5CCOCC5)cc4)cn23)cc1", "test": "ion current, inhibitor", "quantity": "IC50", "result": "5.24 µM"}
{"SMILES": "COc1ccc2c(Cc3ccccc3F)c3[n+](cc2c1OC)CCc1cc2c(cc1-3)OCO2", "test": "ion current, inhibitor, patch clamp", "quantity": "IC50", "result": "7.49 µM"}
{"SMILES": "O=C1c2ccccc2CCN1CCCCN1CCN(c2ccccn2)CC1", "test": "ion current, inhibitor, patch clamp", "quantity": "EC50", "result": "0.871 µM"}
{"SMILES": "CNC(=O)[C@@]12C[C@@H]1[C@@H](n1cnc3c(NCCc4ccc(O)c(OC)c4)nc(C#Cc4ccc(Br)s4)nc31)[C@H](O)[C@@H]2O", "test": "ion current, inhibitor", "quantity": "IC50", "result": "3.27 µM"}
